The target of assay [1] is T1, DNA topoisomerase 1 (Homo sapiens) (UniProt P11387).
T1 sequence (whole entry): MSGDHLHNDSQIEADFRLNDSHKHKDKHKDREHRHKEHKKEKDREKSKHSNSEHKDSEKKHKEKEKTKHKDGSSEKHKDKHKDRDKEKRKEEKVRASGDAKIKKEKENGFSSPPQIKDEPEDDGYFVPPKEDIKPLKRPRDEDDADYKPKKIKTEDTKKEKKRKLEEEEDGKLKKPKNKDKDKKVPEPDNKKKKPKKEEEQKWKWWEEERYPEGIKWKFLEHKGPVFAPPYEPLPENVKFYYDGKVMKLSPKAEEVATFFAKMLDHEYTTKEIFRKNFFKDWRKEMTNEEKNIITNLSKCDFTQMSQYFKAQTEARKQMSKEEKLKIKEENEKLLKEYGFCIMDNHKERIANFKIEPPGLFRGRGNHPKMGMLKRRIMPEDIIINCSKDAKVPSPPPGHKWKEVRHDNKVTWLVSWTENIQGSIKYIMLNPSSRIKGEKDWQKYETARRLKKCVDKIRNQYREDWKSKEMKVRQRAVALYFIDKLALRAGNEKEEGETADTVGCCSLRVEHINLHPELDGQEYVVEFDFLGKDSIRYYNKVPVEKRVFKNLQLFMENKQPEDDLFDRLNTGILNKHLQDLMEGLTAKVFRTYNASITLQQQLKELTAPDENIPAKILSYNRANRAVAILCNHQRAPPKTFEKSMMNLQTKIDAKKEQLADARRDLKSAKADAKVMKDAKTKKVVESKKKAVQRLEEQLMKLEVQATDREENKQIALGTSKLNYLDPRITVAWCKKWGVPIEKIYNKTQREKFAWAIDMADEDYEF
The experiment in a line: Inhibition of human recombinant DNA topoisomerse 1 using pBR322 as substrate assessed as inhibition of conversion of supercoiled pBR322 to relaxed form at 100 uM after 30 mins by ethidium bromide staining-based electrophoresis analysis. In short, it runs like this:
(§1)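 Relaxation of supercoiled pBR322 (100 ng) by 1 unit recombinant human topo I. Run at 37 °C for 30 min in 10 mM Tris-HCl pH 7.9, 150 mM NaCl, 0.1% BSA, 1 mM spermidine, 5% glycerol. Compounds from 20 mM DMSO stocks. Stopped with sarcosyl, then 1% agarose gel at 15 V for 7 h in TAE. Ethidium bromide stain, UV imaging, bands quantitated.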

Assay [2] concerns the target T1, DNA topoisomerase 1 (Homo sapiens). The experiment in a line: Inhibition of human recombinant DNA topoisomerse 1 using pBR322 as substrate assessed as inhibition of conversion of supercoiled pBR322 to relaxed form at 20 uM after 30 mins by ethidium bromide staining-based electrophoresis analysis. In short, it runs like this:
as §1

In assay [3] the target is DNA topoisomerase 2-alpha (Homo sapiens) (UniProt P11388). The assay is described as follows: Inhibition of human recombinant DNA topoisomerse 2 alpha using pBR322 as substrate assessed as inhibition of conversion of supercoiled pBR322 to relaxed form at 100 uM after 30 mins by ethidium bromide staining-based electrophoresis analysis. In short, it runs like this: (§2)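 Supercoiled pBR322 (200 ng) with 1 unit human topo IIα, 30 min at 30 °C. Buffer: 10 mM Tris-HCl pH 7.9, 50 mM NaCl, 5 mM MgCl2, 1 mM EDTA, 1 mM ATP, 15 μg/mL BSA. Stopped with EDTA. 1% agarose gel at 25 V for 4 h in TAE, ethidium bromide stain, supercoiled DNA quantitated under UV.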

Assay [4] shares this target. The experiment in a line: Inhibition of human recombinant DNA topoisomerse 2 alpha using pBR322 as substrate assessed as inhibition of conversion of supercoiled pBR322 to relaxed form at 20 uM after 30 mins by ethidium bromide staining-based electrophoresis analysis. The procedure, abridged: as §2
For the next assay, the system named is HCT-15. The experiment in a line: Cytotoxicity against human HCT15 cells incubated from day 2 to day 4 by CCK8 assay. In kind it is functional, cell-based. In short, it runs like this:
(§3)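 Cells seeded at 2~4 × 10^4 per well and grown overnight in medium with 10% FBS at 37 °C, 5% CO2. Day 2: FBS starvation 4 h, then medium with graded compound concentrations. Day 4: CCK-8 added for 4 h more, absorbance read at 450 nm. IC50 from four-parameter logistic fit. Mean ± S.D. of three experiments run in triplicate.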

The test system of another assay is T47D. The assay is described as follows: Cytotoxicity against human T47D cells incubated from day 2 to day 4 by CCK8 assay. In kind it is functional, cell-based. The procedure, abridged:
as §3
On the technique in general: Tetrazolium dyes change colour on reduction, which living cells bring about.

In another assay the test system is DU-145. The experiment in a line: Cytotoxicity against human DU145 cells incubated from day 2 to day 4 by CCK8 assay. In kind it is functional, cell-based. The procedure, abridged:
as §3

In the next assay the test system is HeLa. The experiment in a line: Cytotoxicity against human HeLa cells incubated from day 2 to day 4 by CCK8 assay. In kind it is functional, cell-based. The procedure, abridged: as §3

Bounds are passed on as bounds.

Sequence of DNA topoisomerase 2-alpha (Homo sapiens) (P11388 whole entry): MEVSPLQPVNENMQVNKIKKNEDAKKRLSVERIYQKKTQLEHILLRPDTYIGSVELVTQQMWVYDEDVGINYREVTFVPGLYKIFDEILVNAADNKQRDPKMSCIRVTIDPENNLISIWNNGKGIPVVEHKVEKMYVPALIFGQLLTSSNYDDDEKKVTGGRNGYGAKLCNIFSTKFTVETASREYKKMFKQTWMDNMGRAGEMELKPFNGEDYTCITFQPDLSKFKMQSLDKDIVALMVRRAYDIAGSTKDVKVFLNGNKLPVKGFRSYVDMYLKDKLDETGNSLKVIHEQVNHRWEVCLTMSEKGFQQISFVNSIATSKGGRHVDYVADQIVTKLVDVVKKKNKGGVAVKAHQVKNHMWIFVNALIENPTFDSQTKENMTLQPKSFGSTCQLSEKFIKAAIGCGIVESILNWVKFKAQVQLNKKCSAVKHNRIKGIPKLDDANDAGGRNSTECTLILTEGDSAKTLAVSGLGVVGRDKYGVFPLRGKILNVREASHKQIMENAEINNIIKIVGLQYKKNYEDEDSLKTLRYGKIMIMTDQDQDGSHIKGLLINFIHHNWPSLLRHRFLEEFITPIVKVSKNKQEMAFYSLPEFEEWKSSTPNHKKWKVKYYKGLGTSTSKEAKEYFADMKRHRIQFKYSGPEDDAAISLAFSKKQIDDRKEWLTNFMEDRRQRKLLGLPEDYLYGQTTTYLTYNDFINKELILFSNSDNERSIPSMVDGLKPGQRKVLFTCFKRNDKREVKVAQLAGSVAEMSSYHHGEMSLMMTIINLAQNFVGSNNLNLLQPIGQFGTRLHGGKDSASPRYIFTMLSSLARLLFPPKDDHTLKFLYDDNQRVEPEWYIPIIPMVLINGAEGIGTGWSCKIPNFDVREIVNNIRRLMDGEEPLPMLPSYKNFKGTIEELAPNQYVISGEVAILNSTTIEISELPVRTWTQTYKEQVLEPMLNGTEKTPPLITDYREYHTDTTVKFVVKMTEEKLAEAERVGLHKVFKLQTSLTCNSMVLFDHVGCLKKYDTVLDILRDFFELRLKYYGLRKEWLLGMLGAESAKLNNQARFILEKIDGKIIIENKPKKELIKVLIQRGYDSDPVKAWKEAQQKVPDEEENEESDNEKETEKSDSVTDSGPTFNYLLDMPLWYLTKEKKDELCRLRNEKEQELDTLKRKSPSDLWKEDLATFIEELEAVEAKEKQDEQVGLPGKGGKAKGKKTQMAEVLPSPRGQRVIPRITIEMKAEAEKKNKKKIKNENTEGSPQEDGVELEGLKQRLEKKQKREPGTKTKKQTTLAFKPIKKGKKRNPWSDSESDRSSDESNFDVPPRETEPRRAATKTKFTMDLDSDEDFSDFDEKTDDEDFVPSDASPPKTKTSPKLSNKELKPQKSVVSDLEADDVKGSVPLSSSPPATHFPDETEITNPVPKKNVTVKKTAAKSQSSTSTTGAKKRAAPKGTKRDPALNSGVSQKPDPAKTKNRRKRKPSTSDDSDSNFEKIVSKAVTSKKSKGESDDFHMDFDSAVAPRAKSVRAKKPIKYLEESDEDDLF

Take `Oc1cccc(-c2cc(-c3ccoc3)c3c(n2)-c2ccccc2C3)c1`: the inhibition – broadly, how much of the control response was suppressed – in assay [1] is 69.2%; in assay [2], 0%; in assay [3], 56.2%; in assay [4], 19.3%. Further, the IC50 (in general, the concentration that gives 50% inhibition) was > 50 µM with HCT-15, > 50 µM in the assay on T47D, 28.9 µM in the assay with DU-145 and 0.94 µM in the assay on HeLa.

On to `Oc1ccccc1-c1cc(-c2cccs2)c2c(n1)-c1ccccc1C2`, for which the inhibition turned out to be 51.1% in assay [1], 0% in assay [2], 31.5% in assay [3] and 21.9% in assay [4]. Moreover, the IC50 with HCT-15, in the assay on T47D, with DU-145 and with HeLa was > 50 µM each time.

Consider `Oc1ccccc1-c1cc(-c2ccsc2)c2c(n1)-c1ccccc1C2`, for which the inhibition in assay [1] is 87.8%; in assay [2], 0%; in assay [3], 46.8%; in assay [4], 23.2%. The IC50 with HCT-15 was > 50 µM; with T47D it was > 50 µM; in the assay on DU-145 it was 36.5 µM; with HeLa, > 50 µM.

In the case of `Oc1ccc(-c2cc(-c3ccsc3)c3c(n2)-c2ccccc2C3)cc1`, the inhibition in assay [1] stood at 90.1%; in assay [2] it was 0%; in assay [3], 36.9%; in assay [4], 0%. Moreover, the IC50 in the assay with HCT-15, in the assay on T47D, in the assay on DU-145 and in the assay on HeLa was > 50 µM throughout.

On to `Oc1ccc(-c2cc(-c3cccs3)c3c(n2)-c2ccccc2C3)cc1`, for which the inhibition in assay [1] was determined as 69.1%; in assay [2], 0%; in assay [3], 40.1%; in assay [4], 21.4%. The IC50 in the assay on HCT-15, in the assay with T47D, with DU-145 and in the assay on HeLa was > 50 µM in each case.

Consider `Oc1cccc(-c2cc(-c3cccnc3)c3c(n2)-c2ccccc2C3)c1`, for which the inhibition is 68.5% in assay [1], 1.7% in assay [2], 50.6% in assay [3] and 30.6% in assay [4]. In addition, the half-inhibitory concentration (IC50) in the assay on HCT-15 is > 50 µM; in the assay with T47D, > 50 µM; with DU-145 it was > 50 µM; in the assay on HeLa, 4.67 µM.

Regarding `Oc1ccc(-c2cc(-c3ccco3)c3c(n2)-c2ccccc2C3)cc1`, the inhibition stood at 54.8% in assay [1], 2.7% in assay [2], 59.9% in assay [3] and 44.2% in assay [4]. Also, the IC50 with HCT-15, in the assay on T47D, in the assay on DU-145 and in the assay on HeLa was > 50 µM throughout.

`Oc1ccc(-c2cc(-c3ccoc3)c3c(n2)-c2ccccc2C3)cc1`: the inhibition is 63.5% in assay [1], 0% in assay [2], 40.4% in assay [3] and 36.9% in assay [4]. Besides, the IC50 with HCT-15, in the assay on T47D, with DU-145 and in the assay on HeLa was > 50 µM each time.

The values above are taken from ChEMBL document CHEMBL3596197, “Synthesis, topoisomerase I and II inhibitory activity, cytotoxicity, and structure-activity relationship study of 2-phenyl- or hydroxylated 2-phenyl-4-aryl-5H-indeno[1,2-b]pyridines” (Bioorg Med Chem, 2015).
